# Assay outcomes (PubChem)
# This is a sample that favours compounds with a hit; in the whole collection about 0.62% have one here.
# PMI activator: activators of human phosphomannose isomerase; P34949; purified human PMI, coupled resazurin fluorescence, 20 min; hits give high values; 1 = vehicle control, 0 substrate-free wells; activation factor at 20 µM; 190,000 tested, 0.005% active; AID 1214;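 active = activation factor of 2 or more at 20 µM, relative to plate controls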
# Target sequence (P34949 whole entry, looked up): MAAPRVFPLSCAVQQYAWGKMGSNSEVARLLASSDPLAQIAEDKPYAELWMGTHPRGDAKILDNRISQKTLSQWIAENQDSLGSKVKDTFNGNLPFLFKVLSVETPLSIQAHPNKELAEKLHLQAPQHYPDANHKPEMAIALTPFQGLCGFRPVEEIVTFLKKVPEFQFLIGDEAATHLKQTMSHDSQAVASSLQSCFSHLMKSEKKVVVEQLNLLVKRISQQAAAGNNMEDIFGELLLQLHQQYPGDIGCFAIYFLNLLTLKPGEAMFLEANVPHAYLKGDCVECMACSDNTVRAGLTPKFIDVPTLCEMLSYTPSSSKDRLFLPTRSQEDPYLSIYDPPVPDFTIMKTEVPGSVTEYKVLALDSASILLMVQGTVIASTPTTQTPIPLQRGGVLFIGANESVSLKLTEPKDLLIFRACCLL
# TNAP act hi DEA: activators of human TNAP at high phosphate acceptor concentration. P05186. purified TNAP, CDP-star luminescence, 1 M DEA, 30 min; hits give high values; 0 = EDTA background, 1 = DMSO-only activity. activation factor at 20 µM. 200,000 tested, under 10 active. AID 1136;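 active = activation factor at least 2 at 20 µM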
#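 Assay system: human TNAP; Input: enzyme diluted 1/800 final; Reagent: CDP-star luminogenic substrate at 100 µM final; Timing: 30 min, room temperature; Signal: luminescence; Evaluation: TNAP activation factor scaled between EDTA and DMSO control wells.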
# PMI act satM6P: PMI (human) activation, high substrate; coupled PMI enzyme assay, resazurin fluorescence, 20 min; hits give high values; 1 = untreated enzyme, 0 = substrate-free blank; AID 1216; 190,000 tested, 0.34% active; activation factor at 20 µM;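 active = activation factor of 2 or more at 20 µM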
#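 Technique: Diaphorase-driven resazurin-to-resorufin fluorescence, excitation 544, emission 590 nm | Assay system: Human PMI in coupled enzyme assay | Times: Enzyme reaction with compound 20 min at room temperature | Medium: HEPES-buffered pH 7.4 with magnesium and detergent | Reagent: Mannose-6-phosphate 1.0 mM (near-saturating) plus 0.22 mM NADP+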
# TNAP inh noacc: TNAP (human) inhibition, acceptor-free conditions. purified TNAP, CDP-star luminescence, 30 min. P05186. inhibition, % at 20 µM. 200,000 tested, 0.26% active;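 active = tissue-nonspecific alkaline phosphatase inhibition above about 50% at 20 µM in the single-dose screen, limit read from the data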
# TNAP inh hi DEA: inhibitors of human TNAP at high phosphate acceptor concentration; P05186; purified TNAP, CDP-star luminescence, 1 M DEA; inhibition, % at 20 µM; 200,000 tested, 0.03% active;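 active = over 50% inhibition of tissue-nonspecific alkaline phosphatase at 20 µM in the single-dose screen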
# Numbers stand for hits; i = inactive; nt = no result shown.
SMILES,PMI activator,TNAP act hi DEA,PMI act satM6P,TNAP inh noacc,TNAP inh hi DEA
CC(C)OCCCN1CN(S(=O)(=O)c2ccc(Cl)cc2)c2nc3ccccc3nc21,i,i,2,i,i
[O-]/C(=C(\C(=S)NCc1ccccc1)[n+]1ccccc1)c1ccc(Cl)s1,i,i,i,i,i
O=C(CSc1ncccc1C(=O)O)c1ccc2ccccc2c1,i,i,i,i,i
O=C(CSc1nc2ccccc2s1)Nc1ccc(Cl)c(C(=O)O)c1,i,i,2.3,i,i
N#Cc1ccccc1Sc1ccccc1C(=O)N1CCOCC1,i,i,i,i,i
COc1ccc([N+](=O)[O-])cc1N(CC(=O)N1CCCCC1)S(C)(=O)=O,i,i,i,i,i
Cc1ccc(S(=O)(=O)N2CC(O)CC2C(=O)OCC(=O)c2ccccc2Cl)cc1C (centres undefined),i,i,i,i,i
O=C(NNc1ccc([N+](=O)[O-])cc1)c1ccccc1F,i,i,2.3,i,i
O=C(Nc1cccc(NC(=O)c2cccs2)c1)c1ccc2c(c1)OCCO2,i,i,i,i,i
CCn1c(SCC(=O)c2ccc(O)c(O)c2)nnc1-c1ccc(C)cc1,i,i,i,53,i
NC(=S)N=Nc1c(O)[nH]c2ccccc12,i,i,i,65,i
O=c1cc(-c2cccc3ccccc23)[nH][nH]1,i,i,i,69,i
Oc1ccc(/C=N/NC(=S)Nc2cccnc2)cc1O,i,i,i,77.7,i
CN(C)c1ccc(/C=C2\N=C(c3ccc(Cl)c([N+](=O)[O-])c3)NC2=O)cc1,i,i,i,50,i
CC(C)C1Nc2ccc(C(=O)O)cc2C2C=CCC21 (centres undefined),i,i,i,i,i
[O-]C1=N/[N+](=C/c2ccc(Cl)cc2)CC1,i,i,2,i,i
CCC1(C)Cc2nc3sc(C(=O)O)c(N)c3cc2CO1 (centres undefined),i,i,2.2,i,i
COc1ccc(/C=C/C(=O)c2ccc(C)c([N+](=O)[O-])c2)cc1O,i,i,i,i,i
NNC(=O)c1cc(-c2ccco2)[nH]n1,i,i,i,75.4,i
O=C(O)c1ccccc1C(=O)NNc1cccc(Cl)n1,i,i,i,i,i
CCS(=O)(=O)N1CCC(C(=O)NCc2ccc(OC)cc2)CC1,i,i,i,i,i
CCN1CCN(CC(=O)c2cc(Cl)ccc2Cl)CC1,i,i,2,i,i
O=C(N/N=C/c1oc(O)c2ccccc12)c1ccccc1,i,i,2.4,i,i
CCOCCCNC(=S)N1CCCN(c2nc3cc(C)ccc3cc2C#N)CC1,i,i,2.3,i,i
Oc1ccc(/C=N/Nc2cc(N3CCOCC3)nc(N3CCOCC3)n2)cc1O,i,i,i,67.2,i
SMILES,PMI activator,TNAP act hi DEA,PMI act satM6P,TNAP inh noacc,TNAP inh hi DEA
COc1ccc(-c2nc3n(n2)C(=O)CC(c2ccco2)S3)cc1 (centres undefined),i,i,i,75.5,i
O=C(NC12CC3CC(CC(C3)C1)C2)N(Cc1ccccc1)Cc1ccncc1,i,i,i,i,i
O=C(/C=C/c1ccccc1)NNc1ccc(Cl)cc1,i,i,2.7,i,i
Cc1ccc(S(=O)(=O)NNc2ccccc2)c(C)c1,i,i,2.7,i,i
COc1ccc(/C=C(/NC(=O)c2cccc([N+](=O)[O-])c2)C(=O)O)cc1,i,i,2,i,i
C/C(=C\c1ccco1)CN1CCN(Cc2ccc(C)o2)C(CCO)C1 (centres undefined),i,i,i,i,i
CCOC(=O)C1=C(C)NC(SC)=NC1c1ccc(OC)cc1 (centres undefined),i,i,2.3,i,i
Cc1ccccc1N/N=C/c1ccc(C#N)cc1,i,i,2.4,i,i
Cc1ccc(Cn2cnc3c(cnn3-c3ccc(F)cc3)c2=O)cc1,i,i,i,i,i
Cc1ccccc1N1Cc2ccccc2C1,i,i,2.2,i,i
O=C(O)c1ccccc1C(=O)NNc1ccc(Cl)cc1,i,i,2.4,i,i
O=C(CSc1n[nH]c(-c2ccccc2)n1)NCc1cccc(C(=O)O)c1,i,i,i,69.5,i
Cc1ccccc1NC(=O)c1c2c(nc3ccccc13)CCC2,i,i,i,i,i
Clc1ccc(C[n+]2csc3ccccc32)cc1,i,i,2.2,i,i
O=C(NCC1CCCO1)c1cc2ccccc2oc1=O (centres undefined),i,i,i,i,i
CCc1ccc(/C(C)=N\Nc2ccc([N+](=O)[O-])cc2)cc1,i,i,i,i,i
Cc1cc(SCC(=O)c2ccc(O)c(O)c2)nc2ccccc12,i,i,i,72.2,i
COc1cccc(/C=N/Nc2ccc(S(=O)(=O)O)cc2)c1O,i,i,2.1,i,i
COc1ccc(-c2[nH]ncc2CNC(C)CCn2cccn2)c(F)c1 (centres undefined),i,i,i,72.5,i
COc1ccc(-c2cc(=O)[nH][nH]2)cc1,i,i,i,i,i
Cn1cccc1-c1cc(C(=O)N2CCc3c([nH]c4ccccc34)C2c2ccccn2)[nH]n1 (centres undefined),i,i,i,i,i
CC(=O)c1cc(CN2CCN(C3CCN(C(C)C)CC3)C(CCO)C2)cs1 (centres undefined),i,i,i,i,i
CCn1c(SCC(=O)c2ccc3c(c2)Cc2ccccc2-3)nnc1-c1ccc(N)cc1,i,i,i,i,i
CC(C)c1noc2ncc(C(=O)c3cc(Cl)cc(Cl)c3O)cc12,i,i,i,i,i
CCOCCCNC(=S)N1CCCN(c2nc3c(C)c(C)ccc3cc2C#N)CC1,nt,i,nt,i,i
SMILES,PMI activator,TNAP act hi DEA,PMI act satM6P,TNAP inh noacc,TNAP inh hi DEA
COc1ccccc1OCCn1c(=O)oc2ccc(C)cc21,i,i,i,i,i
CN(CCc1ccccn1)C(=O)CCC1CCCN(C(=O)c2n[nH]c3c2CCCC3)C1 (centres undefined),i,i,i,70.0,i
O=C(Nc1ccc(N2C(=O)C3C4C=CC(C4)C3C2=O)cc1Cl)c1cccs1 (centres undefined),i,i,i,i,i
NCCCCC(NC(=O)C1CCCN1C(=O)C1CSSCC(N)C(=O)NC(Cc2ccc(O)cc2)C(=O)NC(Cc2ccccc2)C(=O)NC(CCC(N)=O)C(=O)NC(CC(N)=O)C(=O)N1)C(=O)NCC(N)=O (centres undefined),i,i,i,i,i
COc1ccc(-c2[nH]ncc2CNC(C)c2cn(C)nc2C)c(F)c1 (centres undefined),i,i,i,74.0,i
Nc1c(Cl)ncnc1N/N=C/c1ccccn1,i,i,i,i,i
C/C(=N\Nc1ccc([N+](=O)[O-])cc1)c1ccc(N)cc1,i,i,2.3,i,i
CCCOC(=O)c1ccc(Cl)c(NC(=O)c2cccnc2)c1,i,i,i,i,i
